# ChEMBL document CHEMBL3621102, “Structure-activity study of quinazoline derivatives leading to the discovery of potent EGFR-T790M inhibitors” (Eur J Med Chem, 2015)
# Active and inactive are the calls of the source. The rule behind the calls is not given here.
# Key:
# NCI-H1975 [1] = experiment: Antiproliferative activity against human NCI-H1975 cells assessed as growth inhibition; assay type: functional
# Procedure, shortened: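 NCI-H1975 cells were grown in RPMI with 1 mM sodium pyruvate, 10% FBS and 1% penicillin-streptomycin, under humidified 5% CO₂ at 37 °C. Growth inhibition was read as GI₅₀.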
# [2] = AUC (0 to 24 hrs) in Sprague-Dawley rat at 1 mg/kg, iv by LC/MS/MS method; assay type: ADME, organism-based; design: time < 24 hr, dose 1 mg/kg, route intravenous; details: in vivo
# Procedure, shortened: (§1)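 Male Sprague-Dawley rats (n = 3) dosed once at 1 mg/kg iv via tail vein, or once at 5 mg/kg by oral gavage, using the same formulation. Serial blood samples were taken over 24 h. Plasma levels were measured by LC/MS/MS (C18 column, 10 mM ammonium formate-0.1% formic acid water/methanol 10/90, ESI positive). Parameters were derived by noncompartmental analysis.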
# [3] = Mean residence time in Sprague-Dawley rat at 1 mg/kg, iv incubated for 24 hrs by LC/MS/MS method; assay type: ADME, organism-based; details: in vivo; procedure, shortened: as §1
# [4] = Bioavailability in Sprague-Dawley rat at 1 mg/kg, iv incubated for 24 hrs by LC/MS/MS method; assay type: ADME, organism-based; details: in vivo; procedure, shortened: as §1
# [5] = Clearance in Sprague-Dawley rat at 1 mg/kg, iv incubated for 24 hrs by LC/MS/MS method; assay type: ADME, organism-based; details: in vivo; procedure, shortened: as §1
# NCI-H1975 [6] = experiment: Antitumor activity against human NCI-H1975 cells xenografted in BALB/c mouse assessed as tumor growth inhibition at 50 mg/kg po, qd for 21 days; assay type: functional, organism-based
# Procedure, shortened: (§2)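 Athymic mice received 2 × 10⁶ tumour cells subcutaneously in the right flank. At 100–300 mm³ they were randomised to control and treatment groups (n = 6); controls received vehicle alone. Tumour volume = length × width²/2 and RTV = Vt/V0.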
# [7] = Elimination half-life in Sprague-Dawley rat at 1 mg/kg, iv incubated for 24 hrs by LC/MS/MS method; assay type: ADME, organism-based; details: in vivo, read-out: beta t1/2 (converted); procedure, shortened: as §1
# [8] = AUC (0 to infinity) in Sprague-Dawley rat at 1 mg/kg, iv by LC/MS/MS method; assay type: ADME, organism-based; design: dose 1 mg/kg, time infinity, route intravenous; details: in vivo; procedure, shortened: as §1
# [9] = biological target: Epidermal growth factor receptor (Homo sapiens, UniProt P00533); experiment: Inhibition of EGFR (unknown origin) by ELISA method
# [10] = Apparent volume of distribution in Sprague-Dawley rat at 1 mg/kg, iv incubated for 24 hrs by LC/MS/MS method; assay type: ADME, organism-based; details: in vivo, read-out: Vd(app); procedure, shortened: as §1
# HCC827 = experiment: Antitumor activity against human HCC827 cells xenografted in BALB/c mouse assessed as tumor growth inhibition at 5 mg/kg po, qd for 12 days; assay type: functional, organism-based; procedure, shortened: as §2
# A-431 = experiment: Antitumor activity against human A431 cells xenografted in BALB/c mouse assessed as tumor growth inhibition at 5 mg/kg po, qd for 18 days; assay type: functional, organism-based; procedure, shortened: as §2
# NCI-H1975 [11] = experiment: Antitumor activity against human NCI-H1975 cells xenografted in BALB/c mouse assessed as tumor growth inhibition at 30 mg/kg po, qd for 21 days relative to control; assay type: functional, organism-based; procedure, shortened: as §2
# Chain of Epidermal growth factor receptor (P00533 whole entry): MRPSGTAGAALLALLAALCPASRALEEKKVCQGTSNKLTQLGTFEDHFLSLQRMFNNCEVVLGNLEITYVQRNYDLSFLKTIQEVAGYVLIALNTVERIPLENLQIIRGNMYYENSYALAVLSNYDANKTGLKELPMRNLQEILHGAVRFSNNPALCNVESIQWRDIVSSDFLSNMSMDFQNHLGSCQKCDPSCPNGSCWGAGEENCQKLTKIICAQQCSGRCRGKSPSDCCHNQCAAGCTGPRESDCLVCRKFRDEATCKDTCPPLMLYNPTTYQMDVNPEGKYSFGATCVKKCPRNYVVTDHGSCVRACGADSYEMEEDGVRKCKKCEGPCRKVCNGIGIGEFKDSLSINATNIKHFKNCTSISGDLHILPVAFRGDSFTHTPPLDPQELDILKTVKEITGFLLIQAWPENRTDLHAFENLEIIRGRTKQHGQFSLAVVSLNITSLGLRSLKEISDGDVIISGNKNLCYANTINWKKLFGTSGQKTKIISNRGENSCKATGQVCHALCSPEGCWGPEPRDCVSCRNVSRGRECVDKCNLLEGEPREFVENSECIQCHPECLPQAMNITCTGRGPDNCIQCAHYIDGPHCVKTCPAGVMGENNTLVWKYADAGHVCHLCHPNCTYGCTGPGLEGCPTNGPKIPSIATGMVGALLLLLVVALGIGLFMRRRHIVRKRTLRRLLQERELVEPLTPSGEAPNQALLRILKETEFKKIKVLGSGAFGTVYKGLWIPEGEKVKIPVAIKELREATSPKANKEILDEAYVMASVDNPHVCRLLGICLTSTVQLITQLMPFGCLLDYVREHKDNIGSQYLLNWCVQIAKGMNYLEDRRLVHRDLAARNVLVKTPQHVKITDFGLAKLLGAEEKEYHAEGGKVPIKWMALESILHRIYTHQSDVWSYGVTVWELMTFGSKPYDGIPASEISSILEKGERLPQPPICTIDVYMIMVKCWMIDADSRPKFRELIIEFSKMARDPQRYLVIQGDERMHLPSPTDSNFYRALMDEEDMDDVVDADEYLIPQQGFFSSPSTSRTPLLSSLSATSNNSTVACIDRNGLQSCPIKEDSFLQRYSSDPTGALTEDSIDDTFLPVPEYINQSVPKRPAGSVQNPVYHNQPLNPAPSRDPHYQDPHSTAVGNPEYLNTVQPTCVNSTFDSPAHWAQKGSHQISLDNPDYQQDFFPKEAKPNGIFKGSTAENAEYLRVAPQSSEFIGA
IC50 [9] [nM],Structure (SMILES),other results
–,COc1cc2ncnc(Nc3ccc(F)c(Cl)c3)c2cc1NC(=O)/C=C/CN1CCCCC1 [DACOMITINIB ANHYDROUS],GI50 (NCI-H1975 [1]): 123 nM
7,CC(C)NC/C=C/C(=O)Nc1cc2c(Nc3ccc(F)c(Cl)c3)ncnc2cc1O[C@H]1CCOC1,AUC(0-t) at 24 h [2]: 166 ng·h/mL; MRT [3]: 8.8 h; bioavailability [4]: < 5%; clearance [5]: 90 mL/min/kg; TGI (NCI-H1975 [6]): inactive; half-life [7]: 9.9 h; AUC(0-inf) [8]: 197 ng·h/mL; GI50 (NCI-H1975 [1]): 22.4 nM; Vd [10]: 6.5 L/kg
5.3,O=C(/C=C/CN1CCCCC1)Nc1cc2c(Nc3ccc(F)c(Cl)c3)ncnc2cc1O[C@H]1CCOC1,GI50 (NCI-H1975 [1]): 168 nM
100,C=CC(=O)Nc1cc2c(Nc3ccc(OCc4ccccn4)cc3)ncnc2cc1O[C@H]1CCOC1,–
141,COc1cc2ncnc(Nc3ccc(F)c(Cl)c3)c2cc1NC(=O)/C=C/CNC1CC(F)(F)C1,GI50 (NCI-H1975 [1]): 98.7 nM
10,COCCOc1cc2ncnc(Nc3ccc(OCc4ccccn4)cc3)c2cc1NC(=O)/C=C/CN(C)C,–
9,CN(C)C/C=C/C(=O)Nc1cc2c(Nc3ccc(OCc4ccccn4)cc3)ncnc2cc1O[C@H]1CCOC1,–
3.3,C#Cc1cccc(Nc2ncnc3cc(OC)c(NC(=O)/C=C/CN(C)C4CC4)cc23)c1,GI50 (NCI-H1975 [1]): 70.5 nM
510,CN(C)C/C=C/C(=O)Nc1cc2c(Nc3ccc(OCc4cccc(F)c4)c(Cl)c3)ncnc2cc1O[C@H]1CCOC1,–
72.2,C=CC(=O)Nc1cc2c(Nc3ccc(OCc4cccc(F)c4)cc3)ncnc2cc1O[C@H]1CCOC1,–
121,C=CC(=O)Nc1cc2c(Nc3ccc(Br)cc3F)ncnc2cc1O[C@H]1CCOC1,–
147,CN(C)C/C=C/C(=O)Nc1cc2c(Nc3ccc(F)c(C#N)c3)ncnc2cc1O[C@H]1CCOC1,–
91,COCCOc1cc2ncnc(Nc3ccc(OCc4cccc(F)c4)cc3)c2cc1NC(=O)/C=C/CN(C)C,–
1.2,C#Cc1cccc(Nc2ncnc3cc(O[C@H]4CCOC4)c(NC(=O)/C=C/CN(C)C)cc23)c1,–
2.7,C#Cc1cccc(Nc2ncnc3cc(OC)c(NC(=O)/C=C/CN4CCCCC4)cc23)c1,GI50 (NCI-H1975 [1]): 48.9 nM
8.1,C#Cc1cccc(Nc2ncnc3cc(OC4CCN(C)CC4)c(NC(=O)/C=C/CN(C)C)cc23)c1,–
8.1,CN(C)C/C=C/C(=O)Nc1cc2c(Nc3ccc(OCc4ccccn4)c(Cl)c3)ncnc2cc1O[C@H]1CCOC1,–
2.1,COCCOc1cc2ncnc(Nc3ccc(F)c(Cl)c3)c2cc1NC(=O)/C=C/CN1CCCCC1,GI50 (NCI-H1975 [1]): 92.3 nM
6.1,C#Cc1cccc(Nc2ncnc3cc(OCC)c(NC(=O)/C=C/CN4CCCCC4)cc23)c1,GI50 (NCI-H1975 [1]): 30.4 nM
1.8,C#Cc1cccc(Nc2ncnc3cc(OCCOC)c(NC(=O)C=C)cc23)c1,–
105,C=CC(=O)Nc1cc2c(Nc3ccc(Cl)c(C(F)(F)F)c3)ncnc2cc1O[C@H]1CCOC1,–
> 1000,COc1cc2ncnc(Nc3ccc(F)c(Cl)c3)c2cc1NC(=O)/C=C/CN1CC[S+]([O-])CC1,–
5.8,C=CC(=O)Nc1cc2c(Nc3ccc(F)c(Cl)c3)ncnc2cc1O[C@H]1CCOC1,–
> 1000,CCOc1cc2ncnc(Nc3ccc(F)c(Cl)c3)c2cc1NC(=O)/C=C/CN(C1CC1)C1CC1,–
5.3,C#Cc1cccc(Nc2ncnc3cc(O[C@H]4CCOC4)c(NC(=O)/C=C/CN4CCCCC4)cc23)c1,GI50 (NCI-H1975 [1]): 40.1 nM
102,COCCOc1cc2ncnc(Nc3ccc(NC(=O)/C=C/CN(C)C)c(C(F)(F)F)c3)c2cc1NC(=O)/C=C/CN(C)C,–
520,O=C1CCN(C/C=C/C(=O)Nc2cc3c(Nc4ccc(F)c(Cl)c4)ncnc3cc2O[C@H]2CCOC2)CC1,–

IC50 [9] [nM],Structure (SMILES),other results
357,COCCOc1cc2ncnc(Nc3ccc(F)c(Cl)c3)c2cc1NC(=O)/C=C/CN1CC[S+]([O-])CC1,–
> 1000,COc1cc2ncnc(Nc3ccc(F)c(Cl)c3)c2cc1NC(=O)/C=C/CN(C1CC1)C1CC1,–
8.9,COCCOc1cc2ncnc(Nc3ccc(F)c(Cl)c3)c2cc1NC(=O)/C=C/CN(C)C1CC1,GI50 (NCI-H1975 [1]): 87.1 nM
–,CN(C)C/C=C/C(=O)Nc1cc2c(Nc3ccc(F)c(Cl)c3)ncnc2cc1O[C@H]1CCOC1 [AFATINIB],AUC(0-t) at 24 h [2]: 277 ng·h/mL; MRT [3]: 10.6 h; bioavailability [4]: 62.3%; clearance [5]: 54.2 mL/min/kg; half-life [7]: 9.6 h; AUC(0-inf) [8]: 324 ng·h/mL; GI50 (NCI-H1975 [1]): 107 nM; Vd [10]: 10.8 L/kg
196,C=CC(=O)Nc1cc2c(Nc3ccc(F)c(C#N)c3)ncnc2cc1OCCOC,–
109,O=C(/C=C/CN1CC[S+]([O-])CC1)Nc1cc2c(Nc3ccc(F)c(Cl)c3)ncnc2cc1O[C@H]1CCOC1,–
102,C=CC(=O)Nc1cc2c(Nc3ccc(OCc4cccc(F)c4)c(Cl)c3)ncnc2cc1OCCOC,–
–,O=C(/C=C/CNC1CC1)Nc1cc2c(Nc3ccc(F)c(Cl)c3)ncnc2cc1OCC(F)(F)F,GI50 (NCI-H1975 [1]): 20.3 nM
167,C=CC(=O)Nc1cc2c(Nc3ccc(F)c(C#N)c3)ncnc2cc1O[C@H]1CCOC1,–
560,C=CC(=O)Nc1cc2c(Nc3ccc(OCc4cccc(F)c4)c(Cl)c3)ncnc2cc1O[C@H]1CCOC1,–
5.4,COCCOc1cc2ncnc(Nc3ccc(OCc4ccccn4)c(Cl)c3)c2cc1NC(=O)/C=C/CN(C)C,–
> 1000,O=C(/C=C/CN(C1CC1)C1CC1)Nc1cc2c(Nc3ccc(F)c(Cl)c3)ncnc2cc1O[C@H]1CCOC1,–
6,C#Cc1cccc(Nc2ncnc3cc(OC4CCOCC4)c(NC(=O)/C=C/CN(C)C)cc23)c1,–
–,CN(C)C/C=C/C(=O)Nc1cc2c(Nc3ccc(F)c(Cl)c3)ncnc2cc1O[C@H]1CCOC1,TGI (HCC827): Active; TGI (A-431): Active; TGI (NCI-H1975 [11]): Active
> 1000,C=CC(=O)Nc1cc2c(Nc3ccc(Cl)c(C(F)(F)F)c3)ncnc2cc1OCCOC,–
574,COCCOc1cc2ncnc(Nc3ccc(Cl)c(C(F)(F)F)c3)c2cc1NC(=O)/C=C/CN(C)C,–
1.2,COCCOc1cc2ncnc(Nc3ccc(F)c(Cl)c3)c2cc1NC(=O)/C=C/CN(C)C,–
5.5,CCOc1cc2ncnc(Nc3ccc(F)c(Cl)c3)c2cc1NC(=O)/C=C/CN(C)C1CC1,GI50 (NCI-H1975 [1]): 160 nM
6.4,C#Cc1cccc(Nc2ncnc3cc(O[C@H]4CCOC4)c(NC(=O)/C=C/CNC(C)C)cc23)c1,AUC(0-t) at 24 h [2]: 92.6 ng·h/mL; MRT [3]: 2.6 h; bioavailability [4]: < 5%; clearance [5]: 170 mL/min/kg; TGI (NCI-H1975 [6]): inactive; half-life [7]: 1.5 h; AUC(0-inf) [8]: 105 ng·h/mL; GI50 (NCI-H1975 [1]): 19.8 nM; Vd [10]: 7.4 L/kg
32.2,C#Cc1cccc(Nc2ncnc3cc(O[C@H]4CCOC4)c(NC(=O)C=C)cc23)c1,–
> 1000,COCCOc1cc2ncnc(Nc3ccc(F)c(C#N)c3)c2cc1NC(=O)/C=C/CN(C)C,–
9.6,O=C(/C=C/CNC1CC1)Nc1cc2c(Nc3ccc(F)c(Cl)c3)ncnc2cc1OC(F)F,GI50 (NCI-H1975 [1]): 34.6 nM
26.9,COc1cc2ncnc(Nc3ccc(F)c(Cl)c3)c2cc1NC(=O)/C=C/CN(C)C1CC1,GI50 (NCI-H1975 [1]): 32.2 nM
> 1000,COCCOc1cc2ncnc(Nc3ccc(OCc4cccc(F)c4)c(Cl)c3)c2cc1NC(=O)/C=C/CN(C)C,–
115,C=CC(=O)Nc1cc2c(Nc3ccc(NC(=O)C=C)c(C(F)(F)F)c3)ncnc2cc1OCCOC,–
134,CN(C)C/C=C/C(=O)Nc1cc2c(Nc3ccc(OCc4cccc(F)c4)cc3)ncnc2cc1O[C@H]1CCOC1,–
3,COCCOc1cc2ncnc(Nc3ccc(Br)cc3F)c2cc1NC(=O)/C=C/CN(C)C,–
